From ChEMBL document CHEMBL2440018 (J Med Chem, 2013)
Active and inactive are the calls of the source. No cut-off for these calls is given here.

Columns and labels:
[1] = target: 72 kDa type IV collagenase (Homo sapiens, UniProt P08253); assay: Inhibition of human recombinant MMP-2 using MOCAcPLGLA2pr(Dnp)AR-NH2 as substrate by fluorescence spectrophotometric analysis
[2] = test system: Liver; assay: Half life in rat liver S9 fraction at 10 uM by reversed-phase UPLC/ESI-MRM analysis; assay type: ADME, subcellular; settings: s9, 10 µM
Summary of the method: (§1)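 Male rat liver S9 (1.0 mg) with 0.5 mM NADPH and 10 µM compound (both final) in 50 mM potassium phosphate, pH 7.4, at 37 °C, sampled over time. Aliquots were stopped with acetonitrile containing internal standard, and the supernatant was run by UPLC/ESI-MRM. Half-lives used first-order kinetics on peak-area ratios to internal standard.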

[3] = target: T1, Matrilysin (Homo sapiens) (UniProt P09237); assay: Inhibition of human recombinant MMP-7 at 50 uM by fluorescence spectrophotometric analysis relative to control
T1 sequence (whole entry): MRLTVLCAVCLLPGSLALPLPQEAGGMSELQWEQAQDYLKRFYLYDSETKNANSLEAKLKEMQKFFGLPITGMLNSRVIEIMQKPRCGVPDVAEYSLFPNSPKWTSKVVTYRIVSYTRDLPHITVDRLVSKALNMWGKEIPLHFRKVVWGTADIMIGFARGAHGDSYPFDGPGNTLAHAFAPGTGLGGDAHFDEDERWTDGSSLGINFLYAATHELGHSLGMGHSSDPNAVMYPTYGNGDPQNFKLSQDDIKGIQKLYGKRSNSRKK

[4] = test system: Liver; assay: Metabolic stability in rat liver S9 fraction assessed as formation of 4-(4-(methoxycarbonylamino)phenoxy)benzenesulfinic acid at 50 uM after 30 mins by reversed-phase LC/MS analysis; assay type: ADME, subcellular; settings: s9, 0.5 h
Summary of the method: (§2)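 50 µM compound was incubated with rat liver S9 (1.0 mg) and 0.5 mM NADPH in 50 mM potassium phosphate, pH 7.4, at 37 °C for 30 min. The reaction was stopped with one volume of acetonitrile and centrifuged. Metabolites in the supernatant were identified by reversed-phase LC/ESI-QTOF mass spectrometry.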

[5] = test system: Liver; assay: Metabolic stability in rat liver S9 fraction assessed as formation of {4-[4-(1-Oxo-1lambda4-thiiran-2-ylmethanesulfonyl)-phenoxy]-phenyl}-carbamic acid methyl ester at 50 uM after 30 mins by reversed-phase LC/MS analysis; assay type: ADME, subcellular; settings: s9, 0.5 h; summary of the method: as §2
[6] = target: MMP-2/MMP-9 (Homo sapiens) (UniProt P08253+P14780); assay: Selectivity ratio of Ki for human recombinant MMP-9 catalytic domain to Ki for human recombinant MMP-2
[7] = target: T2, Interstitial collagenase (Homo sapiens) (UniProt P03956); assay: Inhibition of human recombinant MMP-1 catalytic domain at 50 uM by fluorescence spectrophotometric analysis relative to control
T2 sequence (whole entry): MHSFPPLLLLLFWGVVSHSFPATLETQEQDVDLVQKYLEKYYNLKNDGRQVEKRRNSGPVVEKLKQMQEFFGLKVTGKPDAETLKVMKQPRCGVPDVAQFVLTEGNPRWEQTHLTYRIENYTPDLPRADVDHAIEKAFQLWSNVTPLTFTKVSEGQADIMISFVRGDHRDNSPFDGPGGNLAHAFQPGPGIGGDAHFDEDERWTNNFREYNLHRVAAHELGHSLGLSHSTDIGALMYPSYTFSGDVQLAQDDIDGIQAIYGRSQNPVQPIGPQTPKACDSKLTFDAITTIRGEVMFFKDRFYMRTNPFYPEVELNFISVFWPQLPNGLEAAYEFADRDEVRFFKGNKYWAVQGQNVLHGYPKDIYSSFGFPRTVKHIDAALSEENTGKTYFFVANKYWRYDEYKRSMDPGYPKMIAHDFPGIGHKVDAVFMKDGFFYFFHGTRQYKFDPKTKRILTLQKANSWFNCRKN

[8] = target: Stromelysin-1 (Homo sapiens) (UniProt P08254); assay: Inhibition of human recombinant MMP-3 catalytic domain at 50 uM by fluorescence spectrophotometric analysis relative to control
[9] = target: T3, Matrix metalloproteinase-14 (Homo sapiens, UniProt P50281); assay: Inhibition of human recombinant MMP-14 catalytic domain using MOCAcPLGLA2pr(Dnp)AR-NH2 as substrate by fluorescence spectrophotometric analysis
[10] = test system: Liver; assay: Metabolic stability in rat liver S9 fraction assessed as formation of 4-(4-(thiiran-2-ylmethylsulfonyl)phenoxy)aniline at 50 uM after 30 mins by reversed-phase LC/MS analysis; assay type: ADME, subcellular; settings: s9, 0.5 h; summary of the method: as §2
[11] = Primary phase half life in C57Bl/6J mouse brain at 25 mg/kg, sc; assay type: ADME, organism-based; design: dose 25 mg/kg, route subcutaneous; settings: read-out: alphat1/2
Summary of the method: (§3)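 Mice were dosed sc once at 25 mg/kg; plasma and perfused brain (n = 3 per time point) were quantified by UPLC/ESI-MRM. AUC0-last came from the mean concentration-time curve by the trapezoidal rule, and AUC0-∞ = AUC0-last + Clast/k. α and β half-lives came from linear regression on the linear portion of the concentration-time data, with t1/2 = ln2/k.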

[12] = test system: Brain; assay: Drug uptake in C57Bl/6J mouse brain at 25 mg/kg, sc measured at 10 mins by reversed phase UPLC/ESI-MRM analysis; assay type: ADME, organism-based; design: dose 25 mg/kg, route subcutaneous; settings: in vivo
Summary of the method: (§4)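 Female C57Bl/6J mice (6–8 weeks, 16–19 g) received a single 100 µL sc dose equivalent to 25 mg/kg, in 10% DMSO/25% Tween 80/65% water or 80% propylene glycol/20% DMSO. Terminal heparinised vena cava blood gave plasma, and saline-perfused whole brain was taken; n = 3 per time point. Acetonitrile extracts with internal standard were run by UPLC/ESI-MRM against matrix calibration curves, linear 0.05–5 µM.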

[13] = test system: Plasma; assay: AUC (0 to last) in C57Bl/6J mouse plasma at 25 mg/kg, sc; assay type: ADME, organism-based; design: time 0 - last, dose 25 mg/kg, route subcutaneous; settings: in vivo; summary of the method: as §3
[14] = test system: Plasma; assay: Metabolic stability in C57Bl/6J mouse plasma assessed as formation of ND-322 at 25 mg/kg, sc measured at 10 to 300 mins; assay type: ADME, organism-based; design: dose 25 mg/kg, route subcutaneous; settings: in vivo; summary of the method: as §4
[15] = test system: Brain; assay: AUC (0 to infinity) in C57Bl/6J mouse brain at 25 mg/kg, sc; assay type: ADME, organism-based; design: time infinity, dose 25 mg/kg, route subcutaneous; settings: in vivo; summary of the method: as §3
[16] = test system: Brain; assay: AUC (0 to last) in C57Bl/6J mouse brain at 25 mg/kg, sc; assay type: ADME, organism-based; design: dose 25 mg/kg, route subcutaneous; settings: in vivo; summary of the method: as §3
[17] = target: MMP-2/MMP-14 (Homo sapiens) (UniProt P50281+P08253); assay: Selectivity ratio of Ki for human recombinant MMP-14 catalytic domain to Ki for human recombinant MMP-2
[18] = test system: Plasma; assay: AUC (0 to infinity) in C57Bl/6J mouse plasma at 25 mg/kg, sc; assay type: ADME, organism-based; design: time infinity, dose 25 mg/kg, route subcutaneous; settings: in vivo; summary of the method: as §3
[19] = test system: Plasma; assay: Plasma concentration in C57Bl/6J mouse at 25 mg/kg, sc measured at 10 mins by reversed phase UPLC/ESI-MRM analysis; assay type: ADME, organism-based; design: dose 25 mg/kg, route subcutaneous; settings: in vivo; summary of the method: as §4
[20] = test system: Brain; assay: Metabolic stability in C57Bl/6J mouse brain assessed as formation of ND-322 at 25 mg/kg, sc measured at 10 to 300 mins; assay type: ADME, organism-based; design: dose 25 mg/kg, route subcutaneous; settings: in vivo; summary of the method: as §4
[21] = test system: Brain; assay: Drug uptake in C57Bl/6J mouse brain measured per mg of tissue at 25 mg/kg, sc measured at 5 hrs by reversed phase UPLC/ESI-MRM analysis; assay type: ADME, organism-based; design: dose 25 mg/kg, route subcutaneous; settings: in vivo; summary of the method: as §4
[22] = Primary phase half life in C57Bl/6J mouse plasma at 25 mg/kg, sc; assay type: ADME, organism-based; design: dose 25 mg/kg, route subcutaneous; settings: read-out: alphat1/2; summary of the method: as §3
[23] = test system: Brain; assay: Elimination half life in C57Bl/6J mouse brain at 25 mg/kg, sc; assay type: ADME, organism-based; design: dose 25 mg/kg, route subcutaneous; settings: in vivo; summary of the method: as §3
[24] = target: T3, Matrix metalloproteinase-14; assay: Inhibition of human recombinant MMP-14 catalytic domain using MOCAcPLGLA2pr(Dnp)AR-NH2 as substrate at 50 uM by fluorescence spectrophotometric analysis relative to control
[25] = target: T4, Matrix metalloproteinase-9 (Homo sapiens, UniProt P14780); assay: Inhibition of human recombinant MMP-9 catalytic domain using MOCAcPLGLA2pr(Dnp)AR-NH2 as substrate at 50 uM by fluorescence spectrophotometric analysis relative to control
T4 sequence (P14780 whole entry, the tested form may be a part): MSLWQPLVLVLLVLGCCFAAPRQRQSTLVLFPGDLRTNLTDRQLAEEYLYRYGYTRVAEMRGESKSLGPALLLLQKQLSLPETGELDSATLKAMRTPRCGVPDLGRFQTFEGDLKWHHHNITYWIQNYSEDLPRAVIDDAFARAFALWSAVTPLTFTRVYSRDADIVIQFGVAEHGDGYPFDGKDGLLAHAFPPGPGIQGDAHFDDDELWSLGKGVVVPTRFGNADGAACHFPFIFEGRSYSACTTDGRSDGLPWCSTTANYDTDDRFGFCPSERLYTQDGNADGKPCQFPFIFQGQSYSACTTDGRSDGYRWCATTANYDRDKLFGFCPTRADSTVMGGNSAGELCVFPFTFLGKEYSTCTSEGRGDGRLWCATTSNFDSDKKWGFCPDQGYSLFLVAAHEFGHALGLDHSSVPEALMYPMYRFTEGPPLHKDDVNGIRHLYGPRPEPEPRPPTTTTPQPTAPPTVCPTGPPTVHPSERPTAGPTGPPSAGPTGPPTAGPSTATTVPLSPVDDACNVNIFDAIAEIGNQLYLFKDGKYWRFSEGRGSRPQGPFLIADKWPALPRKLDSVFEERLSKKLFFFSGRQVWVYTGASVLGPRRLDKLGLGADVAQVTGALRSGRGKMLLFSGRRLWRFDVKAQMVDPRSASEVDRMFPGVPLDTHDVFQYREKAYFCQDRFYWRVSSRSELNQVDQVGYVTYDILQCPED

[26] = organism: Homo sapiens; assay: Selectivity ratio of Ki for human recombinant MMP-8 catalytic domain to Ki for human recombinant MMP-2
[27] = Plasma concentration in C57Bl/6J mouse at 25 mg/kg, sc measured at 5 hrs by reversed phase UPLC/ESI-MRM analysis; assay type: ADME, organism-based; design: dose 25 mg/kg, route subcutaneous; summary of the method: as §4
[28] = Ratio of AUC in brain to plasma in C57Bl/6J mouse at 25 mg/kg, sc; assay type: ADME, organism-based; design: dose 25 mg/kg, route subcutaneous; settings: brain and plasma, read-out: Ratio AUC
[29] = test system: Plasma; assay: Elimination half life in C57Bl/6J mouse plasma at 25 mg/kg, sc; assay type: ADME, organism-based; design: dose 25 mg/kg, route subcutaneous; settings: in vivo; summary of the method: as §3
[30] = target: Neutrophil collagenase (Homo sapiens, UniProt P22894); assay: Inhibition of human recombinant MMP-8 catalytic domain using […] as substrate by fluorescence spectrophotometric analysis
Neutrophil collagenase, sequence (P22894 whole entry, the tested form may be a part): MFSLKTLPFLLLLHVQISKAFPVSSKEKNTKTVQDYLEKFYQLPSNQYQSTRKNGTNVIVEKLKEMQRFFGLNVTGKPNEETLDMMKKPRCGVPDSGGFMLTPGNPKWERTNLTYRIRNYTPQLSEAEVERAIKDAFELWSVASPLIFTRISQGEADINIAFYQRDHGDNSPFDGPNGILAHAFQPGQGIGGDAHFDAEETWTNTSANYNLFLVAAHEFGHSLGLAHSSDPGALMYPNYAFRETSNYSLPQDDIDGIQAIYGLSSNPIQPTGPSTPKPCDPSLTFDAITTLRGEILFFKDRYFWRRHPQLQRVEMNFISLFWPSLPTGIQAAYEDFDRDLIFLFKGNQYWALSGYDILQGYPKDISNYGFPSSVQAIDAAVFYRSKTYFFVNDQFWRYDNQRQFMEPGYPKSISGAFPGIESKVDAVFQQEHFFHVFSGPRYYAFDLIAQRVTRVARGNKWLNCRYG

[31] = target: Stromelysin-1 (Homo sapiens) (UniProt P08254); assay: Inhibition of human recombinant MMP-3 catalytic domain at 30 uM by fluorescence spectrophotometric analysis relative to control
[32] = target: T4, Matrix metalloproteinase-9; assay: Inhibition of human recombinant MMP-9 catalytic domain using MOCAcPLGLA2pr(Dnp)AR-NH2 as substrate by fluorescence spectrophotometric analysis
[33] = test system: Liver; assay: Metabolic stability in rat liver S9 fraction assessed as formation of 4-(4-(thiiran-2-ylmethylsulfonyl)phenoxy)phenol after 5 mins by reversed-phase LC/MS analysis; assay type: ADME, subcellular; settings: s9, 5 min
Summary of the method: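 Male rat liver S9 (1.0 mg) incubated with 10 μM compound (final) and 0.5 mM NADPH (final) in 50 mM potassium phosphate, pH 7.4, 37 °C. Aliquots taken at several time points. Reactions quenched with one volume acetonitrile containing internal standard, centrifuged, supernatant run on reversed-phase UPLC/ESI-MRM. Quantified by peak area ratio to internal standard.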

[34] = test system: Liver; assay: Elimination half life in rat liver S9 fraction at 10 uM by reversed-phase UPLC/ESI-MRM analysis; assay type: ADME, subcellular; settings: s9, 10 µM; summary of the method: as §1
[35] = test system: Liver; assay: Primary phase half life in rat liver S9 fraction at 10 uM by reversed-phase UPLC/ESI-MRM analysis; assay type: ADME, subcellular; settings: s9, 10 µM; summary of the method: as §1

72 kDa type IV collagenase, sequence (P08253 whole entry): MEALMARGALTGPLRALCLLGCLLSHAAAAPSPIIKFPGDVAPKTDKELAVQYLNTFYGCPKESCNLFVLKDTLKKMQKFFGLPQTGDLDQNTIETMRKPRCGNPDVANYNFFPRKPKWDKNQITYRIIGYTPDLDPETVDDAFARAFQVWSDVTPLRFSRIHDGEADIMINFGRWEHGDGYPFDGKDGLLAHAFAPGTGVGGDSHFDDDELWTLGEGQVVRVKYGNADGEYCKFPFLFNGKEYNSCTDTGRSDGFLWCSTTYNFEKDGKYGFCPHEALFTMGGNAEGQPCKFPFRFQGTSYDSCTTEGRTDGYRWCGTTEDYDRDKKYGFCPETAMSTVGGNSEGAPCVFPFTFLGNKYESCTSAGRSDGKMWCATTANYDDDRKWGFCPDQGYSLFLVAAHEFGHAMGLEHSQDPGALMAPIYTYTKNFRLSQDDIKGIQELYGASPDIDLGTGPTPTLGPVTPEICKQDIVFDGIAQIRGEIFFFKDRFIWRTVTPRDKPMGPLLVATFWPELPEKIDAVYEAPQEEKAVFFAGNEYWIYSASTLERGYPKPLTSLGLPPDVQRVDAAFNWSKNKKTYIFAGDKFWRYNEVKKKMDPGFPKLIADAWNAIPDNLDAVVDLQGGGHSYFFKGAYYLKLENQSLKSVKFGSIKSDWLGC

Row | SMILES | Ki [1] [nM] | t1/2 [2] [min] | inhibition [3] | Ratio Ki [6] | inhibition [7] | inhibition [8] | Ki [9] [nM] | Ratio Ki [17] | inhibition [24] [%] | inhibition [25] [%] | Ratio Ki [26] | other results
1 | COC(=O)Nc1ccc(Oc2ccc(S(=O)(=O)CC3CS3)cc2)cc1 (stereo unspecified) | 50 | 17.6 | inactive | 2 | inactive | 38% | 2600 | – | – | – | – | Stability [4]: Unstable; Stability [5]: Unstable; Stability [10]: Unstable
2 | CCNC(=O)Nc1ccc(Oc2ccc(S(=O)(=O)CC3CS3)cc2)cc1 (stereo unspecified) | 440 | 40.7 | 7% | 20 | inactive | inactive | – | 20 | 17 | 28 | 20 | half-life [11]: 18.2 min; Drug uptake [12]: Active; AUClast [13]: 181 µM·min; Stability [14]: Stable; AUC [15]: 13.8 pmol·min/mg; AUClast [16]: 9.86 pmol·min/mg; AUC [18]: 187 µM·min; Drug uptake [19]: Active; Stability [20]: Stable; Drug uptake [21]: 0.0133 pmol; half-life [22]: 8.38 min; beta t1/2 [23]: 204 min; concentration at 5 h [27]: 70.4 nM; Kp [28]: 0.0738; beta t1/2 [29]: 61.9 min; Ki [30]: 17 µM
3 | COC(=O)Oc1ccc(Oc2ccc(S(=O)(=O)CC3CS3)cc2)cc1 (stereo unspecified) | 160 | – | 11% | 2 | 7% | – | 2400 | – | – | – | – | inhibition [31]: 31%; Ki [32]: 230 nM
4 | CC(C)NC(=O)Oc1ccc(Oc2ccc(S(=O)(=O)CC3CS3)cc2)cc1 (stereo unspecified) | 690 | – | inactive | 20 | inactive | 3% | – | 20 | 30 | 22 | 20 | –
5 | CCOC(=O)Oc1ccc(Oc2ccc(S(=O)(=O)CC3CS3)cc2)cc1 (stereo unspecified) | 230 | – | 9% | 2 | inactive | 39% | 2700 | – | – | – | – | Stability [33]: Unstable
6 | Nc1ccc(Oc2ccc(S(=O)(=O)CC3CS3)cc2)cc1 (stereo unspecified) | – | – | – | – | – | – | – | – | – | – | – | beta t1/2 [34]: 59 min; alphat1/2 [35]: 14 min
